Measurements collected from several papers.
Target: Serine/threonine-protein kinase TAO2 (TAOK2, Homo sapiens, UniProt Q9UL54)
One construct used (Q9UL54 1-1235): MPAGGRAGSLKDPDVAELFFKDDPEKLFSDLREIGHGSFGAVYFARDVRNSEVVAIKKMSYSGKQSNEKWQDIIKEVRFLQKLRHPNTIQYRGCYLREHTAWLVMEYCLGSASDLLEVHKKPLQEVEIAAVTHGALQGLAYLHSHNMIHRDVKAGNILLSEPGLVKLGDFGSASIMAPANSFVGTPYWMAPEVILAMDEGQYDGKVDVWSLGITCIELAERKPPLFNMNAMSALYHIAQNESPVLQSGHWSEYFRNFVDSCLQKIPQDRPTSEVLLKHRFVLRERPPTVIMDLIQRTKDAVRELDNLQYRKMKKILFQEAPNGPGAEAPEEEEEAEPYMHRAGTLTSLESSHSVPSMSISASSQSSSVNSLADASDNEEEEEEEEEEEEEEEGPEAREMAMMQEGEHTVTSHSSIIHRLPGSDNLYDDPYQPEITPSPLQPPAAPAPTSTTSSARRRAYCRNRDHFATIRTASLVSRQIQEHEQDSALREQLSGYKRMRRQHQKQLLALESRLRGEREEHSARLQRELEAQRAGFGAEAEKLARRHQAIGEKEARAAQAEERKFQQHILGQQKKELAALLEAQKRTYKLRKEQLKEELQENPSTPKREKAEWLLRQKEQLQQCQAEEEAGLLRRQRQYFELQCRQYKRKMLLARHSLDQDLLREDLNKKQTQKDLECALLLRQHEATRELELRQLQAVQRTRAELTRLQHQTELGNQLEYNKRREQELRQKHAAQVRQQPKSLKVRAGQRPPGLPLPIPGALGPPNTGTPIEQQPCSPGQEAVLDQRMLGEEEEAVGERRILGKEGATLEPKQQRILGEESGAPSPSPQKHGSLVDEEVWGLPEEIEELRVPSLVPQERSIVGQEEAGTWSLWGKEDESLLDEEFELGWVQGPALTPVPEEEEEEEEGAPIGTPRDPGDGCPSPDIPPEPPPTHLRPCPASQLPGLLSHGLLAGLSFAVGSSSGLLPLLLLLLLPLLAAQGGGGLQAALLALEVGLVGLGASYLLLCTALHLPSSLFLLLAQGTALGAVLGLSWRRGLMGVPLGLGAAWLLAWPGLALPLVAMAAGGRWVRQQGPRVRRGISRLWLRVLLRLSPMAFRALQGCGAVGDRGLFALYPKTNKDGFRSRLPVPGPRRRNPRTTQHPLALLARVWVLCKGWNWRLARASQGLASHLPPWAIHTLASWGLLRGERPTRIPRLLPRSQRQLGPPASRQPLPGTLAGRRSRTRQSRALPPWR

Compound	assay	conditions	endpoint	result
C[C@@H]1CCN(c2nccc(-c3cnn4ncccc34)n2)C1	binding	1 µM	remaining binding	75%
CCCS(=O)(=O)Nc1ccc(F)c(C(=O)c2c[nH]c3ncc(-c4ccc(Cl)cc4)cc23)c1F	enzyme activity, inhibitor	1 µM	inhibition	< 10%
Cc1ccc(Nc2nccc(N(C)c3ccc4c(C)n(C)nc4c3)n2)cc1S(N)(=O)=O	enzyme activity, inhibitor	0.3 µM	inhibition	43%
c1ccc(CNc2nc(N3CCOc4ccccc43)nc3c2CCCC3)cc1	target engagement in cells, inhibitor, chemoproteomics	20 mM	inhibition	-2.6%
CC(C)(C)c1nc2c(s1)c1nc(N)ncc1c1ccc(NS(=O)(=O)c3c(F)cccc3F)c(F)c12	enzyme activity, inhibitor, radiometric	1 µM	remaining activity	84%
O=[N+]([O-])c1cccc2[nH]c(CNc3nc(N4CCOCC4)nc4c3ncn4-c3ccsc3)nc12	binding, competition with immobilised ligand	10 µM	binding vs control	84%
O=C(NS(=O)(=O)c1ccc(NCC2CCOCC2)c([N+](=O)[O-])c1)c1ccc(N2CCN(Cc3ccc(C(F)(F)F)cc3-c3ccc(Cl)cc3)CC2)cc1Oc1cnc2[nH]ccc2c1	cell-free assay, competition with immobilised ligand	1 µM	remaining binding	82%
Cc1cc(NC(=O)c2cccc3cc(-c4cccc5[nH]nc(N)c45)ccc23)ccc1F	enzyme activity, inhibitor	0.1 µM	activity vs control	86%
COc1cc(-c2cc(-c3ccc(N4CCNCC4)cc3)cnc2C)cc(OC)c1OC	enzyme activity, inhibitor	1 µM	inhibition	2%
CC(=O)N1CCC(c2ccc(C(=O)NC3=NCCN3)cc2C(F)(F)F)CC1	cell-free assay, competition with immobilised ligand	1 µM	remaining binding	100%
CSc1nc(C)c(-c2ccnc(Nc3ccc(N4CCOCC4)cc3)c2)[nH]1	enzyme activity, inhibitor	10 µM	inhibition	2.1%
COc1cc(Cl)c(C(=O)N[C@@H](CN[C@H]2CC[C@@H](N)CC2)Cc2ccc(C#N)cc2)cc1-c1ccc(CN[C@H](C)c2ccc(C)cc2)o1	enzyme activity, inhibitor	1 µM	remaining activity	96%
O=C1CCc2cc(Nc3cc(OC4CCOCC4)c([N+](=O)[O-])cc3Cl)ccc2N1	cell-free assay, competition with immobilised ligand	1 µM	remaining binding	82%
CNC(=O)c1cc(Oc2ccc(NC(=O)Nc3ccc(Cl)c(C(F)(F)F)c3)cc2)ccn1	enzyme activity, inhibitor	10 µM	inhibition	102%
CCCOc1ccc([C@H]2[C@H](C(=O)O)[C@@H](c3ccc4c(c3)OCO4)CN2CC(=O)Nc2c(CC)cccc2CC)cc1	cell-free assay, competition with immobilised ligand	1 µM	remaining binding	74%
CCCCNc1ncc2c(-c3ccc(F)cc3)nn(C[C@H]3CC[C@H](N)CC3)c2n1	target engagement in cells, inhibitor, chemoproteomics	20 mM	inhibition	24.3%
CN1CCN(c2cnc3c(C4CCN(C(=O)c5ccc(OC(F)(F)F)cc5N)CC4)ncnc3c2)CC1	cell-free assay, competition with immobilised ligand	1 µM	remaining binding	100%
CCN(CC)CCNC(=O)c1c(C)[nH]c(/C=C2\C(=O)Nc3ccc(F)cc32)c1C	enzyme activity, inhibitor	0.3 µM	inhibition	-3%
